Most compounds without a hit are left out; they make up all but 9.3% or so of the library.
tolC growth inh: growth inhibitors of E. coli BW25113 tolC mutant; OD615; growth inhibition, % at 10 µM (by protocol); 65,000 tested, 2.2% active; AID 573;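 active = growth inhibition at or above a cutoff equal to the mean over every tested compound plus 3 SD, cut at about 60% in these data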;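 also: growth measured after 20 h incubation at 37 °C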
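System: E. coli ΔtolC::kan strain BW25113; Buffer or medium: LB broth supplemented with 50 µg/mL kanamycin; Compound: 10 µM final, single dose; Incubation: bacterial growth with compound for 20 h at 37 °C; Signal: A615 absorbance measurement; Evaluation: growth inhibition in percent.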
DAT uptake mod: changed human dopamine transporter uptake under cocaine IC80; Q01959; LLC-PK1 hDAT cells, [14C]-dopamine uptake with cocaine IC80; actives deviate in either direction; B-score at 10 µM; 110,000 tested, 1.3% active; AID 449768;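 active = Z score or B-score, a plate-position-corrected score, falls beyond the plate's 99.7% confidence bounds, in either direction; inactive = both scores lie inside the 99.7% bounds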
Target sequence (Q01959 whole entry, looked up): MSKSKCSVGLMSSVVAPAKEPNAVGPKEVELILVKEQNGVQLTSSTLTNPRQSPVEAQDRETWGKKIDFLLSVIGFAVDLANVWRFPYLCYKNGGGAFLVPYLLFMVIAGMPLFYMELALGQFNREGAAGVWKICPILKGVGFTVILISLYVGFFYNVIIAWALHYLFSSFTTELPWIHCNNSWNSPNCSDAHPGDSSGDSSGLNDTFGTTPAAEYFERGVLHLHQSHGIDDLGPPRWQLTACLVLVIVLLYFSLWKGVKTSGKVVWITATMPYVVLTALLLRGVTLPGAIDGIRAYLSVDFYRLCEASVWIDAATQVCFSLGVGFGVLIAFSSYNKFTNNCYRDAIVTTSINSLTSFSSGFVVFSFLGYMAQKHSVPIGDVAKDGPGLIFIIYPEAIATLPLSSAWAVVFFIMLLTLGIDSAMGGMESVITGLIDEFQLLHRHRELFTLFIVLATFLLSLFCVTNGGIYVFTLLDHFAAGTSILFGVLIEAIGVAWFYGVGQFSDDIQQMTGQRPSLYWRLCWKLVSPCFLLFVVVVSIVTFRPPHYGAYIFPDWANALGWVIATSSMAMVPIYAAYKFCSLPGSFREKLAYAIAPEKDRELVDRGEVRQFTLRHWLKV
D1 allo mod: allosteric modulators of human D1 dopamine receptor | HEK293 D1, CRE-luciferase, dopamine EC30 potentiation; actives deviate in either direction | AID 641 | 58,000 tested, 5.9% active | B-score at 10 µM;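 active = luminescence count or its row- and column-corrected plate score outside the 99.7% band of the plate's sample wells, on either side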
PostGolgi ctrl: yeast control strain growth, post-Golgi counter-screen; efflux-deficient yeast background strain, growth absorbance A615, 16 h; inhibition, % at 10 µM; 98,000 tested, 5% active; AID 738
PostGolgi yeast: growth inhibition of a yeast mutant, post-Golgi transport screen | post-Golgi transport phenotypic cell assay | inhibition, % at 10 µM | 98,000 tested, 0.9% active;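 also: yeast cells grown in 1536-well plates; yeast grown about 18 h at 30C before absorbance read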
E coli WT exp: blocks growth of wild type E. coli BW25113. OD600 absorbance. growth inhibition, % at 100 µM. 98,000 tested, 0.15% active;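 active = growth inhibition above about 50% at one test dose, limit read from the data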;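 also: growth measured after 20 h incubation at 37 °C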
Large screens that a line does not name were inactive. Rule as the data show it, unless noted: active = inhibition above about 30%; inactive = the rest.

CCCCCCOC(=O)C(C#N)c1nc2ccccc2nc1N1CCOCC1 (configuration not stated)	none
COc1ccc(-c2nc3c(c(=O)[nH]c(=O)n3Cc3ccccc3)n2C)cc1	none (no result: tolC growth inh, D1 allo mod)
Cc1cc(C)c2c(c1)-c1c(ssc1=S)C(C)(C)N2C(=O)CSc1nncn1C	none
O=C(Cc1cccs1)N1CCC(c2nc3c(nnn3Cc3ccccc3)c(=O)[nH]2)CC1	none
CCO[C@@H]1OC(C(=O)N2CCN(C)CC2)=C[C@H](c2coc3ccccc3c2=O)[C@H]1CCCO	none (no result: tolC growth inh, D1 allo mod, PostGolgi ctrl, PostGolgi yeast, E coli WT exp)
O=C(CN1C(=O)C2CC=CCC2C1=O)OCCN1C(=O)c2ccccc2C1=O (configuration not stated)	none
CCCCCC(=O)Nc1ccccc1N1CCN(c2ccccc2)CC1	tolC growth inh 68
Fc1ccc(OCc2nn3cnnc3s2)cc1	D1 allo mod -4
Cc1snc(S(=O)(=O)Cc2ccccc2Cl)c1C#N	none (no result: tolC growth inh, D1 allo mod)
CCCOc1ccc(C(=O)N2CCN(c3ccc(NC(=O)CC)cc3Cl)CC2)cc1	tolC growth inh 63.4
Cc1nc2ccccc2c(=O)n1NC(=O)COc1ccccc1	D1 allo mod -2.93 (no result: PostGolgi ctrl, PostGolgi yeast, E coli WT exp)
O=C(OCn1ncc(Cl)c(Cl)c1=O)c1cccc(C(F)(F)F)c1	PostGolgi ctrl 42, PostGolgi yeast 106 (no result: tolC growth inh, D1 allo mod)
COCCCn1c(SCc2ccccc2)nc2cc(OC)c(OC)cc2c1=N	DAT uptake mod 8.21 (no result: tolC growth inh, D1 allo mod)
Cc1nnc(NC(=O)C2CCCN(S(=O)(=O)Cc3ccccc3)C2)s1 (configuration not stated)	none
CCc1cc2c(NCC3CCCO3)nc(C)nc2s1 (configuration not stated)	none (no result: tolC growth inh, D1 allo mod, PostGolgi ctrl, PostGolgi yeast, E coli WT exp)
Cc1[nH]c(C(=O)N2CCCCC2)c(C)c1C(=O)NC1CCCCC1	none (no result: DAT uptake mod, PostGolgi ctrl, PostGolgi yeast, E coli WT exp)
CCN(CC)c1nc(C)c2c(c1C#N)CC(C)(C)OC2	none (no result: D1 allo mod)
S=C1NCCOCCOCCOCCOCCNC(=S)NCCOCCOCCOCCOCCN1	none (no result: tolC growth inh, D1 allo mod, PostGolgi ctrl, PostGolgi yeast, E coli WT exp)
Cc1ccc(Cn2nnc3c(=O)[nH]c(C4CCN(C(=O)Cc5cccs5)CC4)nc32)cc1	DAT uptake mod 3.37
C=C(C)Cn1c(NCCOC)nc2c1c(=O)[nH]c(=O)n2C	none
O=C(NCCc1ccccc1F)C(=O)Nc1nccs1	PostGolgi ctrl 30.3 (no result: tolC growth inh, D1 allo mod)
CCOC(=O)C1=C(CSCC(=O)OC)NC(=O)NC1c1cc(C)ccc1C (configuration not stated)	none (no result: tolC growth inh, D1 allo mod)
O=c1[nH]c(=S)ccn1C1OC(CO)C(O)C1O (configuration not stated)	none (no result: tolC growth inh, D1 allo mod, PostGolgi ctrl, PostGolgi yeast, E coli WT exp)
CC1CCCC(N2C(=O)NC(NC(=O)c3ccco3)(C(F)(F)F)C2=O)C1C (configuration not stated)	none
Cc1cccc(NS(=O)(=O)c2cccc3nsnc23)c1	none (no result: tolC growth inh, D1 allo mod)
CN1CCN(S(=O)(=O)c2ccc(NC(=O)c3csc4ccccc34)cc2)CC1	D1 allo mod -1.94
Cc1ccc(C(C)C)c(Oc2nnnn2-c2ccccc2)c1	tolC growth inh 92
CN(C)c1nc(N2CCOCC2)nc(N(c2ccccc2)c2ccccc2)n1	none
Cc1csc(Sc2nc3c(c(=O)[nH]c(=O)n3C)n2CCCc2ccccc2)n1	PostGolgi ctrl 45.5
COC(=O)c1[nH]c2cccc(OC)c2c1NC(=O)C(C)N1CCC(C)CC1 (configuration not stated)	none (no result: tolC growth inh, D1 allo mod)
O=C(c1cc2ccccc2oc1=O)N(Cc1ccc2c(c1)OCO2)Cc1ccco1	PostGolgi ctrl 42 (no result: D1 allo mod)
COCCn1c(C)cc(C(=O)CSc2nc(C)nc3sc4c(c23)CCC4)c1C	none (no result: PostGolgi ctrl, PostGolgi yeast, E coli WT exp)
c1cncc(-c2nn3c(Cn4nnc5ccccc54)nnc3s2)c1	none
CN(c1ccc(Cl)cc1)c1cc(=O)n(C)c2ccccc12	DAT uptake mod 3.1, PostGolgi ctrl 64
Cc1sc(NC(=O)c2ccco2)nc1-c1ccc2c(c1)CC(C)N2C(=O)C1CC1 (configuration not stated)	D1 allo mod -3.6, PostGolgi ctrl 33
O=C(Nc1cccc(O)c1)c1cnn2cccnc12	none (no result: tolC growth inh, D1 allo mod)
CC(C)(C)n1nc(-c2ccc(F)cc2)c2c(N)ncnc21	PostGolgi ctrl 57 (no result: tolC growth inh, D1 allo mod)
COCCNC(=O)C(c1ccc(F)cc1)N(CC1CCCO1)C(=O)CCC(=O)Nc1ccccn1 (configuration not stated)	PostGolgi yeast 31.4
Cc1[nH]nc2c1C(c1ccc3c(c1)OCO3)C(C#N)=C(N)O2 (configuration not stated)	none (no result: D1 allo mod)
CC(=O)c1ccc(NS(=O)(=O)Cc2ccc(Cl)cc2)cc1	DAT uptake mod 3.2 (no result: tolC growth inh, D1 allo mod)
Cc1cccc(-c2nnc3sc(-c4ccccc4C)nn23)c1	PostGolgi ctrl 64
Cc1cc(NC(=O)c2cc3nc(C4CC4)cc(C(F)(F)F)n3n2)no1	PostGolgi ctrl 31
COc1ccc(-n2c(COc3ccccc3)nnc2SCc2ccc(C#N)cc2)cc1	tolC growth inh 63
ON=Cc1cccn1-c1ccccc1	PostGolgi yeast 30
O=C(Cn1ccc2ccccc2c1=O)NCCC(=O)NC1CCN(Cc2ccccc2)CC1	PostGolgi ctrl 49
CCCCNC(=O)c1onc(CSc2cccc(C)c2)c1C(=O)O	none (no result: tolC growth inh, D1 allo mod)
CCCCCCn1c(N2CCC(C)CC2)nc2c1c(=O)[nH]c(=O)n2C	D1 allo mod 17.9, PostGolgi ctrl 34.3
CCOc1ncccc1C(=O)OCC(=O)NCCc1ccc(OC)cc1	none
Cc1cccc(CCNS(=O)(=O)c2ccc3c(c2)oc(=O)n3C)c1	none (no result: D1 allo mod)
COCCn1c(=N)c(C(=O)NCCc2ccc(OC)cc2)cc2c(=O)n3cccc(C)c3nc21	none
CNc1cc(CSC)nc(SCc2ccc(Cl)c(Cl)c2)n1	PostGolgi ctrl 35 (no result: tolC growth inh, D1 allo mod)
CCOc1ccc(-c2noc(CCCC(N)=O)n2)cc1OC	none (no result: tolC growth inh, D1 allo mod)
COc1ncnc2c1NC(=O)CS2	none
COc1ccc(CCn2c(=N)c(C(=O)NCc3ccco3)cc3c(=O)n4ccccc4nc32)cc1	D1 allo mod -3.72 (no result: DAT uptake mod)
CCC(Sc1nncn1C)C(=O)Nc1ccccc1OC (configuration not stated)	none
CC(=O)c1cccc(NC(=O)C(OC(=O)/C=C/c2ccc3c(c2)OCO3)c2ccccc2)c1 (configuration not stated)	none (no result: tolC growth inh, D1 allo mod)
O=c1c2cnn(-c3ccc(F)cc3)c2ncn1Cc1ccccc1	none (no result: tolC growth inh, D1 allo mod, PostGolgi ctrl, PostGolgi yeast, E coli WT exp)
OCCNc1nc(Nc2cc(Cl)ccc2OC2CCCC2)nc(N2CCCC2)n1	none (no result: tolC growth inh, D1 allo mod, PostGolgi ctrl, PostGolgi yeast, E coli WT exp)
CC1(C)CC(=O)C2=C(C1)OC(N)=C(C#N)C2c1ccc(OC(=O)N2CCOCC2)cc1 (configuration not stated)	none
Cc1ccnc2c(N3C(=O)C4C5c6ccccc6C(c6ccccc65)C4C3=O)cccc12 (configuration not stated)	PostGolgi ctrl 74.4, PostGolgi yeast 68.8 (no result: tolC growth inh, D1 allo mod)
O=C(O)c1cccc(COc2ccccc2Cl)c1	D1 allo mod -5.3
CCNc1nc(NC(C)C)nc(OCCOC(=O)Nc2ccccc2)n1	DAT uptake mod 3.6 (no result: tolC growth inh, D1 allo mod, PostGolgi ctrl, PostGolgi yeast, E coli WT exp)
O=C(OCn1ncc(Br)c(Br)c1=O)c1ccccc1Cl	PostGolgi ctrl 34.3, PostGolgi yeast 107.5 (no result: tolC growth inh, D1 allo mod)
C=CCSc1nnc(NC(=O)c2nc(SCC)ncc2Cl)s1	PostGolgi ctrl 33 (no result: tolC growth inh, D1 allo mod)
CC1=C(C#N)C(=O)NC(C)(C)C1	PostGolgi ctrl 36.6
COc1ccc(Cn2c(SCc3cc(C)ccc3C)nc3cc(OC)c(OC)cc3c2=N)cc1	PostGolgi ctrl 63, PostGolgi yeast 76 (no result: tolC growth inh, D1 allo mod)
